Activity calls are given as the source filed them. No cut-off for these calls is given here.
Assays:
[1] = target: T1, Estrogen-related receptor gamma (Homo sapiens) (UniProt P62508); assay: Activation of GAL4-DBD-ERRgamma ligand binding domain (unknown origin) expressed in HEK293FT cells at 2 uM incubated for 24 hrs by mammalian two-hybrid reporter gene assay; assay type: cell-based
T1 sequence (whole entry): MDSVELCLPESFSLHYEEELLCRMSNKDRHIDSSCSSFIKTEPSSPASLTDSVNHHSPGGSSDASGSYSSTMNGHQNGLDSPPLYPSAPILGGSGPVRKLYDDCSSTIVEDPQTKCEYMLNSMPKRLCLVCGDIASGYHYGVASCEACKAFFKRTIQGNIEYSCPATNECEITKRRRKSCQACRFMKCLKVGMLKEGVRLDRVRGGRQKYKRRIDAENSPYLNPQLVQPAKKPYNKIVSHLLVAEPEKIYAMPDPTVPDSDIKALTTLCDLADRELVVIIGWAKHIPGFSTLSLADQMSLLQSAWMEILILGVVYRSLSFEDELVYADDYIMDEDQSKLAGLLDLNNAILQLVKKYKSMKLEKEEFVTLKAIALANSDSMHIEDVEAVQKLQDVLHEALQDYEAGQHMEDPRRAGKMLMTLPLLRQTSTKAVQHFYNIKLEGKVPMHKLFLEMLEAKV
In short: (§1)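 293FT cells (DMEM, 10% FBS) were seeded at 10,000 cells/well and transfected 18-24 h later with GAL4-DBD-ERRγ-LBD (0.5 ng), pcDNA-PGC-1α (0.5 ng), pFR reporter (25 ng) and pRLTK renilla (3 ng). After 6 h, compound was added at 2 μM for 24 h. Dual luciferase readout, firefly/renilla ratio taken as RLU. Run in triplicate, ≥3 independent experiments.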

MEF [2] = assay: Induction of mitochondrial biogenesis in primary mouse embryonic fibroblasts assessed as increase in PGC-1alpha mRNA expression at 0.5 to 5 uM by quantitative real time PCR assay; assay type: functional, cell-based
In short: (§2)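 MEFs were grown to confluence and held 2 days, then differentiated from day 0 with 5 μg/mL insulin, 1 μM dexamethasone and 0.5 mM IBMX. From day 8, cells received compound in DMEM/10% FBS for 2 more days. Total RNA was extracted with Trizol and reverse transcribed; SYBR qPCR normalized to GAPDH. Mean ± SEM of three independent experiments.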

MEF [3] = assay: In vitro induction of white adipose browning in primary mouse embryonic fibroblasts assessed as increase in Prdm16 mRNA expression at 0.5 to 5 uM by real-time PCR assay; assay type: functional, cell-based; in short: as §2
Mus musculus [4] = assay: In vivo induction of white adipose browning in C57BL6 mouse subcutaneous white adipose tissue assessed as increase in UCP1 mRNA expression at 20 mg/kg/day, po by real-time PCR assay; assay type: functional, organism-based
In short: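 Male C57BL6 mice (8 weeks) on 60% fat diet received 20 mg/kg compound or vehicle (5% alcohol in PBS) daily by oral gavage for 4 weeks. Subcutaneous white adipose was collected and stored at -80 °C; RNA was analyzed by SYBR qPCR against GAPDH.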

[5] = target: T2, Estrogen-related receptor gamma (Mus musculus) (UniProt P62509); assay: Increase in ERRgamma mediated transcriptional activity in primary mouse embryonic fibroblasts assessed as increase in MCAD protein levels at 0.5 to 5 uM by Western blotting method
T2 sequence (whole entry): T1 sequence (whole entry)
In short: (§3)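 Differentiated MEF adipocytes were treated with compound from day 8 for 2 days. Cells were lysed in RIPA buffer on ice; 40 μg protein was run on 12% SDS-PAGE and blotted to PVDF. Primary antibodies overnight at 4 °C (UCP1 1:1000, SDH 1:4000, MCAD 1:5000, ATP5b 1:1000, β-actin 1:2000), then HRP secondary for 4 h at 4 °C and ECL detection. Three independent experiments.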

MEF [6] = assay: Induction of mitochondrial biogenesis in primary mouse embryonic fibroblasts at 5 uM incubated for 2 days by electron microscopy; assay type: functional, cell-based
In short: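 On day 10, MEF-derived white adipocytes were fixed in 2.5% glutaraldehyde for 1 h, post-fixed in 1% osmic acid for 1 h, dehydrated in graded ethanol and embedded in epoxy. Ultrathin sections were stained with uranyl acetate and lead citrate and examined by transmission electron microscopy.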

MEF [7] = assay: In vitro induction of white adipose browning in primary mouse embryonic fibroblasts assessed as increase in UCP1 positive adipocytes by Immunofluorescence staining assay; assay type: functional, cell-based
In short: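 MEF-derived adipocytes on coverslips were treated from day 8 for 2 days. They were fixed in 4% formaldehyde, blocked in 5% BSA for 1 h, stained with rabbit anti-UCP1 (1:1000, 4 °C overnight) and then Alexa Fluor 647 secondary (1:200, 1 h), with DAPI nuclei. Imaged by fluorescence microscopy.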

[8] = target: T2, Estrogen-related receptor gamma (Mus musculus); assay: Increase in ERRgamma mediated transcriptional activity in primary mouse embryonic fibroblasts assessed as increase in MCAD mRNA levels by quantitative real time PCR assay; in short: as §2
MEF [9] = assay: Induction of mitochondrial biogenesis in primary mouse embryonic fibroblasts assessed as increase in SDH mRNA expression at 0.5 to 5 uM by quantitative real time PCR assay; assay type: functional, cell-based; in short: as §2
Adipocyte = assay: In vitro induction of white adipose browning in mouse white adipocytes differentiated from primary preadipocytes cells of subcutaneous adipose tissue assessed as increase in UCP1 mRNA expression at 1 and 5 uM by real-time PCR assay; assay type: functional, cell-based
In short: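 Subcutaneous fat preadipocytes were isolated by 0.1% collagenase I digestion (40 min, 37 °C), filtered and cultured. Differentiation used insulin (5 μg/mL), dexamethasone (1 μM) and IBMX (0.5 mM). From day 8, compound was given in DMEM/10% FBS for 2 days. UCP1 mRNA was measured by SYBR qPCR against GAPDH.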

[10] = target: T2, Estrogen-related receptor gamma (Mus musculus); assay: Increase in ERRgamma mediated transcriptional activity in primary mouse embryonic fibroblasts assessed as increase in SHP mRNA levels by quantitative real time PCR assay; in short: as §2
Mus musculus [11] = assay: In vivo induction of white adipose browning in C57BL6 mouse subcutaneous white adipose tissue assessed as increase in UCP1 positive stained area at 20 mg/kg/day, po by immunohistochemistry; assay type: functional, organism-based
In short: (§4)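 Male C57BL6 mice (8 weeks) on a high-fat diet (60% energy as fat) were gavaged daily for 4 weeks with 20 mg/kg compound or vehicle (5% alcohol in PBS). Adipose tissues were fixed overnight in 4% formaldehyde, paraffin-sectioned and immunostained for UCP1 (1:1000); UCP1-positive area was quantified. Two independent experiments.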

MEF [12] = assay: Increase ERRgamma mRNA levels in primary mouse embryonic fibroblasts at 0.5 to 5 uM by quantitative real time PCR assay; assay type: functional, cell-based; in short: as §2
MEF [13] = assay: In vitro induction of white adipose browning in primary mouse embryonic fibroblasts assessed as increase in UCP1 mRNA expression by real-time PCR assay; assay type: functional, cell-based; in short: as §2
[14] = target: T1, Estrogen-related receptor gamma (Homo sapiens); assay: Activation of GAL4-DBD-ERRgamma ligand binding domain (unknown origin) expressed in HEK293FT cells incubated for 24 hrs by mammalian two-hybrid reporter gene assay; assay type: cell-based; in short: as §1
[15] = target: T1, Estrogen-related receptor gamma (Homo sapiens); assay: Binding affinity to ERRgamma (unknown origin) assessed as increase in protein melting temperature by CD spectroscopy
In short: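 Purified ERRγ protein was diluted to 0.2 mg/mL in phosphate buffer and incubated overnight with ligand (200 mM DMSO stock). CD ellipticity was read at 200–260 nm in a 1 mm quartz cuvette. Temperature was stepped 1 °C at a time from 30 to 60 °C to obtain Tm.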

[16] = target: T2, Estrogen-related receptor gamma (Mus musculus); assay: Increase in ERRgamma mediated transcriptional activity in primary mouse embryonic fibroblasts assessed as increase in ERRalpha mRNA levels by quantitative real time PCR assay; in short: as §2
MEF [17] = assay: Induction of mitochondrial biogenesis in primary mouse embryonic fibroblasts assessed as increase in COX2 mRNA expression at 0.5 to 5 uM by quantitative real time PCR assay; assay type: functional, cell-based; in short: as §2
MEF [18] = assay: Induction of mitochondrial biogenesis in primary mouse embryonic fibroblasts assessed as increase in CS mRNA expression at 0.5 to 5 uM by quantitative real time PCR assay; assay type: functional, cell-based; in short: as §2
MEF [19] = assay: Induction of mitochondrial biogenesis in primary mouse embryonic fibroblasts assessed as increase in SDH protein expression at 0.5 to 5 uM by Western blot method; assay type: functional, cell-based; in short: as §3
MEF [20] = assay: Induction of mitochondrial biogenesis in primary mouse embryonic fibroblasts assessed as increase in CPT1 mRNA expression at 0.5 to 5 uM by quantitative real time PCR assay; assay type: functional, cell-based; in short: as §2
[21] = target: T3, Estrogen-related receptor gamma (Homo sapiens, UniProt P62508); assay: Binding affinity to ERRgamma (unknown origin) at 20 degC by isothermal titration calorimetry
T3 sequence (P62508 whole entry): T1 sequence (whole entry)

[22] = target: T2, Estrogen-related receptor gamma (Mus musculus); assay: Increase in ERRgamma mediated transcriptional activity in primary mouse embryonic fibroblasts assessed as increase in ATP5b mRNA levels by quantitative real time PCR assay; in short: as §2
MEF [23] = assay: In vitro induction of white adipose browning in primary mouse embryonic fibroblasts assessed as increase in UCP1 protein expression at 0.5 to 5 uM by Western blot method; assay type: functional, cell-based; in short: as §3
[24] = target: T2, Estrogen-related receptor gamma (Mus musculus); assay: Increase in ERRgamma mediated transcriptional activity in primary mouse embryonic fibroblasts assessed as increase in ATP5b protein levels at 0.5 to 5 uM by Western blotting method; in short: as §3
Mus musculus [25] = assay: In vivo induction of white adipose browning in C57BL6 mouse interscapularbrown adipose tissue assessed as increase in UCP1 expression at 20 mg/kg/day, po by immunohistochemistry; assay type: functional, organism-based; details: in the assay text read “subcutaneous white adipose tissue” for “interscapularbrown adipose tissue”; in short: as §4
[26] = target: T2, Estrogen-related receptor gamma (Mus musculus); assay: Increase in ERRgamma mediated transcriptional activity in primary mouse embryonic fibroblasts assessed as increase in ERRalpha mRNA levels at 1 uM by quantitative real time PCR assay; in short: as §2
[27] = target: T2, Estrogen-related receptor gamma (Mus musculus); assay: Increase in ERRgamma mediated transcriptional activity in primary mouse embryonic fibroblasts assessed as increase in MCAD mRNA levels at 1 uM by quantitative real time PCR assay; in short: as §2
[28] = target: T2, Estrogen-related receptor gamma (Mus musculus); assay: Increase in ERRgamma mediated transcriptional activity in primary mouse embryonic fibroblasts assessed as increase in SHP mRNA levels at 1 uM by quantitative real time PCR assay; in short: as §2
[29] = target: T2, Estrogen-related receptor gamma (Mus musculus); assay: Increase in ERRgamma mediated transcriptional activity in primary mouse embryonic fibroblasts assessed as increase in ATP5b mRNA levels at 1 uM by quantitative real time PCR assay; in short: as §2

`Oc1ccc(-c2cn(Cc3ccccc3)nn2)cc1O` gave a fold change (FC) [1] of 1.43.

Molecule `Oc1ccc(-c2cn(Cc3ccc(-c4ccccc4)cc3)nn2)cc1O` has a fold change (FC) [1] of 2.56.

`CC(C)c1ccc(Cn2cc(-c3ccccc3)nn2)cc1` was tested, and the fold change (FC) [1] was 1.31.

Molecule `CC(C)c1ccc(/C=N/NC(=O)c2ccc(O)cc2)cc1` has a fold change (FC) [1] of 1.85.

`CC(C)(C)c1ccc(Cn2cc(-c3ccc(O)c(O)c3)nn2)cc1` showed a fold change (FC) [1] of 4.18.

`CC(C)c1ccc(Cn2cc(-c3cccc(O)c3)nn2)cc1` was tested, and the fold change (FC) [1] was 2.21.

In the case of `CC(C)c1ccc(Cn2cc(-c3ccc(O)cc3)nn2)cc1`, the fold change (FC) [1] is reported as 1.69.

`Cc1ccc(Cn2cc(-c3ccc(O)c(O)c3)nn2)cc1` showed a fold change (FC) [1] of 2.9.

For `CC(C)c1cccc(Cn2cc(-c3ccc(O)c(O)c3)nn2)c1`, the fold change (FC) [1] was 3.32.

With `CC(C)c1ccc(Cn2cc(-c3ccc(O)c(O)c3)nn2)cc1` the Activity (MEF [2]) was “Active”, the Activity (MEF [3]) was “Active” and the Activity (Mus musculus [4]) was “Active”. The Activity [5] was “Active”, the Activity (MEF [6]) was “Active” and the Activity (MEF [7]) was “Active”. For the same molecule, the Activity [8] was “Dose-dependent effect”, the Activity (MEF [9]) was “Active” and the Activity (Adipocyte) was “Active”. The Activity [10] was “Dose-dependent effect”, the Activity (Mus musculus [11]) was “Active” and the Activity (MEF [12]) was “Active”. For the same molecule, the Activity (MEF [13]) was “Dose-dependent effect”, the Activity [14] was “Dose-dependent effect” and the ΔTm [15] was 0.7 °C. For the same molecule, the Activity [16] was “Dose-dependent effect”, the Activity (MEF [17]) was “Active” and the Activity (MEF [18]) was “Active”. For the same molecule, the Activity (MEF [19]) was “Active”, the Activity (MEF [20]) was “Active” and the Kd [21] was 46 µM. The fold change (FC) [1] was 4.98, the Activity [22] was “Dose-dependent effect” and the Activity (MEF [23]) was “Active”. The Activity [24] was “Active” and the Activity (Mus musculus [25]) was “Active”.

In the case of `CC(C)c1ccc(Cn2cc(-c3ccccc3O)nn2)cc1`, the Activity [26] is reported as “inactive”, the fold change (FC) [1] is reported as 1.1 and the Activity [27] is reported as “inactive”. The Activity [28] was “inactive” and the Activity [29] was “inactive”.

`CC(C)c1ccccc1Cn1cc(-c2ccc(O)c(O)c2)nn1` was tested, and the fold change (FC) [1] was 2.4.
